This is an account of results in ChEMBL document CHEMBL4334452, “Monosaccharide Analogues of Anticancer Peptide R-Lycosin-I: Role of Monosaccharide Conjugation in Complexation and the Potential of Lung Cancer Targeting and Therapy” (J Med Chem, 2019).

In one data set the test system is HEK-293T. Kind of data set: Cytotoxicity against HEK293T cells assessed as reduction in cell viability measured after 24 hrs by CCK8 assay. Conditions: Homo sapiens, HEK-293T. It counts as cell-based, Homo sapiens. The procedure, abridged:
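Cells (A549, H460, H1437, PC-3, HGC-27, MDA-MB-231, HEK-293T, L-02) seeded at about 2×10^3/well and grown overnight. Treated 24 h with a peptide concentration series in serum-free medium. Viability by CCK-8; IC50 taken as 50% inhibition versus untreated cells. Average of three experiments, each in triplicate.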
On the technique in general: Formazan colour is commonly taken as a measure of viable cells.

The subject of data set [1] is A549. The data set can be described thus: Induction of morphological changes in 3D spheroids of human A549 cells assessed as dissociation of 3D structure at 30 uM treated every 2 days for 6 days measured every 3 days during compound dosing by microscopic analysis. The data set is classed as functional, cell-based. Summed up:
(§1)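 A549 3D spheroids, one per well, in 10% medium with peptide at 30 µM final. Dosed at day 0, then re-added at days 2 and 4, for 6 days total. Spheroids washed thrice, then imaged and sized at days 0, 3 and 6. Viability read by CCK-8.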

The test system of data set [2] is A549. The data set can be described thus: Induction of apoptosis in human A549 cells assessed as late apoptotic cells at 8 uM measured after 4 hrs by Annexin V-FITC/propidium iodide staining-based flow cytometry (reference value: 3.61%). It counts as functional. Summed up: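 A549 cells grown 24 h, trypsinized, then resuspended in medium with 8 µM peptide for 4 h at 37 °C. Cells washed with cold PBS, stained with Annexin V-FITC/PI, and analysed by flow cytometry.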
For orientation: Flow cytometry measures light scatter and fluorescence of single cells or particles in a stream.

The subject of data set [3] is A549. The data set can be described thus: Induction of morphological changes in human A549 cells assessed as cell shrinkage at 15 uM measured after 24 hrs by scanning electron microscopic analysis. It counts as functional, cell-based.
The target of data set [4] is T1, Solute carrier family 2, facilitated glucose transporter member 1 (Homo sapiens) (UniProt P11166).
T1 sequence (whole entry): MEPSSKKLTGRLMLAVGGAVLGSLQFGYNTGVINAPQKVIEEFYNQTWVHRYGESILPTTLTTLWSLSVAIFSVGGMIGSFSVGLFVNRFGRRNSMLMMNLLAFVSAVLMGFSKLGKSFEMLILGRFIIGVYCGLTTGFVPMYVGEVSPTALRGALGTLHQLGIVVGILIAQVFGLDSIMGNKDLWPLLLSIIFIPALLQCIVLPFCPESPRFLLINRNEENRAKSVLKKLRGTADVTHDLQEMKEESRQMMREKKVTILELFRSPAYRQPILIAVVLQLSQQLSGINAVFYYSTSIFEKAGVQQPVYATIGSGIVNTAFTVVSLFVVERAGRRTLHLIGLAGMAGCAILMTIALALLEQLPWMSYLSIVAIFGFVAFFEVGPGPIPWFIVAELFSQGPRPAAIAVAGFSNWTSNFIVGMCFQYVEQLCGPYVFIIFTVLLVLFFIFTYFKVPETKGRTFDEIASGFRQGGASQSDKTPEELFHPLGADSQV
The data set can be described thus: Binding affinity to GLUT1 in 3D spheroids of human A549 cells assessed as cytotoxicity by measuring reduction in cell viability at 30 uM treated every 2 days for 6 days by CCK8 assay. It counts as cell-based. The procedure, abridged:
as §1

Data set [5] concerns the target T1, Solute carrier family 2, facilitated glucose transporter member 1 (Homo sapiens). Kind of data set: Binding affinity to GLUT1 in human A549 cells assessed as cytotoxicity by measuring LDH release at 12.5 uM measured after 2 hrs relative to control. It counts as cell-based. Summed up:
(§2)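 A549 cells at 2×10^3/well, allowed to adhere overnight, then exposed to peptide over a concentration series for 2 h. LDH release measured with a kit, absorbance at 490 nm. 1% Triton X-100 taken as 100% release; n=3.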

A short description of data set [6]: Drug uptake in liver of Balb/c nu/nu mouse xenografted with human A549 cells expressing luciferase gene at 3 mg/kg administered intratumorally measured after 6 hrs by fluorescence assay. The following applies: in vivo, other. It counts as ADME, organism-based. On the technique in general: A xenograft is tissue or cells of one species grown in another, often human tumour cells in immunodeficient mice.

The subject of data set [7] is A549. Kind of data set: Induction of apoptosis in human A549 cells assessed as appearance of apoptotic bodies at 15 uM measured after 24 hrs by scanning electron microscopic analysis. It counts as functional, cell-based.
Data set [8] deals with A549. The data set can be described thus: Induction of mitochondrial membrane disruption in human A549 cells assessed as increase in cytochrome C level in cytoplasm at 15 uM measured after 24 hrs by immunofluorescence assay. It counts as functional, cell-based. The procedure, abridged:
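A549 cells given 15 µM peptide for 24 h, permeabilized 2 min with 0.5% Triton X-100 and blocked 30 min in 10% sheep serum/PBS. Anti-CytC (1:100) applied 2 h at RT, then fluorescent goat anti-mouse secondary (1:200) for 1 h. Confocal imaging; untreated cells served as control.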

The subject of data set [9] is A549. The data set can be described thus: Induction of morphological changes in human A549 cells assessed as disruption of cell membrane at 15 uM measured after 24 hrs by scanning electron microscopic analysis. The data set is classed as functional, cell-based. Summed up:
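A549 cells pre-seeded on mica sheets for 24 h at 37°C, then exposed to 15 μM peptide for 24 h at 37°C. Cells were PBS-washed twice, fixed in 4% paraformaldehyde for 15 min, dehydrated through graded ethanol and imaged by SEM at 15 kV. Untreated cells served as control.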

Data set [10] concerns A549. Kind of data set: Induction of mitochondrial membrane potential loss in human A549 cells at 15 uM measured after 24 hrs by JC1 staining based fluorescence microscopic analysis. The data set is classed as functional, cell-based. The procedure, abridged:
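A549 cells exposed to 15 µM peptide for 24 h, then stained with JC-1 kit. Monomer and aggregate emissions viewed by fluorescence microscopy; depolarization read as a rise in the green/red ratio, n=3.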

A short description of data set [11]: Drug uptake in heart of Balb/c nu/nu mouse xenografted with human A549 cells expressing luciferase gene at 3 mg/kg administered intratumorally measured after 6 hrs by fluorescence assay. The data set is classed as ADME, organism-based. The following applies: in vivo, other.
Data set [12] concerns the target T1, Solute carrier family 2, facilitated glucose transporter member 1 (Homo sapiens). The data set can be described thus: Binding affinity to GLUT1 in human A549 cells assessed as cytotoxicity by measuring increase in LDH release at 25 uM measured after 2 hrs. It counts as cell-based. The procedure, abridged: as §2
The test system of data set [13] is A549. Kind of data set: Antitumor activity against human A549 cells expressing luciferase gene xenografted in Balb/c nu/nu mouse assessed as reduction in tumor volume at 9 mg/kg, ip administered every 2 days for seven times measured on day 14 by bioluminescent imaging analysis. The data set is classed as functional, organism-based. The procedure, abridged: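 Male BALB/c nu/nu mice, 4-6 weeks old, carrying subcutaneous A549-luciferase xenografts in the right back. Dosing started when tumors reached 100-200 mm³ (day 0), five per group. Peptide was given at 9 mg/kg i.p. in 200 µL every other day for 7 doses; PBS served as control. Bioluminescent imaging on day 14; tumor size and body weight tracked. Tumors fixed in paraformaldehyde, paraffin-sectioned, TUNEL-stained.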

Data set [14] has as its system A549. Kind of data set: Inhibition of colony formation in human A549 cells at 4 uM supplemented with fresh medium containing compounds every 7 days for 15 days by crystal violet staining based assay. The data set is classed as functional, cell-based. The procedure, abridged:
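Cells seeded at 300 per plate in 6-well plates; after 36 h exposed to 4 μM peptide, re-added after 7 days. Incubated 15 days total at 37°C, 5% CO2, then colonies stained with 2% crystal violet and quantified; n=3.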

Data set [15] in a line: Toxicity in Balb/c nu/nu mouse xenografted with human A549 cells expressing luciferase gene assessed as effect on kidney at 9 mg/kg, ip administered every 2 days for seven times measured on day 14 by H and E staining based assay. It counts as organism-based. Conditions: in vivo, 48 h. Summed up: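 Male BALB/c nu/nu mice bearing subcutaneous A549-luciferase xenografts received 9 mg/kg peptide i.p. (200 µL) every other day for seven doses, with a PBS control group of five. Heart, liver and kidney were fixed in 10% paraformaldehyde, sectioned and stained with H&E for histology.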

Data set [16] in a line: Drug uptake in tumor of Balb/c nu/nu mouse xenografted with human A549 cells expressing luciferase gene at 9 mg/kg, ip measured after 6 hrs by fluorescence assay. The data set is classed as ADME, organism-based, Neoplasm. Conditions: in vivo.

Active and inactive are the calls of the source. The rule behind the calls is not given here. *1 amine or outer side, *2 acyl side, *3 side chain or, on linkers, in order; H or OH if unused. Where a SMILES comes first, the peptide text is derived from it. The star is where a group is joined. NH(CH2)3O(βDGlc) = OC[C@H]1O[C@@H](OCCCN*)[C@H](O)[C@@H](O)[C@@H]1O; Glutaryl = O=C(CCCC(=O)[*:2])[*:1]

The term IC50 denotes the concentration at which inhibition is half-maximal. Regarding `CC[C@H](C)[C@H](NC(=O)[C@H](Cc1ccccc1)NC(=O)[C@H](CCCNC(=N)N)NC(=O)[C@H](C)NC(=O)[C@@H](NC(=O)[C@H](CO)NC(=O)[C@H](CCCNC(=N)N)NC(=O)[C@H](CCSC)NC(=O)[C@H](C)NC(=O)[C@H](CCCNC(=N)N)NC(=O)[C@H](Cc1ccccc1)NC(=O)[C@H](Cc1c[nH]c2ccccc12)NC(=O)CNC(=O)[C@@H](N)CCCNC(=N)N)[C@@H](C)CC)C(=O)N[C@@H](C)C(=O)N[C@@H](CCCNC(=N)N)C(=O)N[C@@H](CCC(=O)O)C(=O)N[C@@H](CCCNC(=N)N)C(=O)N[C@@H](CC(C)C)C(=O)N[C@@H](CCCNC(=N)N)C(=O)N[C@@H](CCC(=O)O)C(=O)N[C@@H](Cc1cnc[nH]1)C(=O)N[C@@H](CC(C)C)C(=O)O` (H-RGWFRAMRSIARFIARERLREHL-OH), the IC50 in the data set on HEK-293T amounted to 25.8 µM. Further, the result (in the data set on A549 [1]; with A549 [3]; in data set [4]; in the data set with A549 [7]; in the data set with A549 [8]; in the data set on A549 [9]) was Active. Moreover, the outcome (in the data set on A549 [10]; in data set [12]) was Active. The values for the Activity (with A549 [2]; in data set [5]) were 9.87% and more than 30%, respectively. Further, the Drug uptake entry in data set [6] and in data set [11] was “Active” in each case.
Take `CC[C@H](C)[C@H](NC(=O)[C@H](Cc1ccccc1)NC(=O)[C@H](CCCNC(=N)N)NC(=O)[C@H](C)NC(=O)[C@@H](NC(=O)[C@H](CO)NC(=O)[C@H](CCCNC(=N)N)NC(=O)[C@H](CCSC)NC(=O)[C@H](C)NC(=O)[C@H](CCCNC(=N)N)NC(=O)[C@H](Cc1ccccc1)NC(=O)[C@H](Cc1c[nH]c2ccccc12)NC(=O)CNC(=O)[C@H](CCCNC(=N)N)NC(=O)CCCC(=O)NCCCO[C@@H]1O[C@H](CO)[C@@H](O)[C@H](O)[C@H]1O)[C@@H](C)CC)C(=O)N[C@@H](C)C(=O)N[C@@H](CCCNC(=N)N)C(=O)N[C@@H](CCC(=O)O)C(=O)N[C@@H](CCCNC(=N)N)C(=O)N[C@@H](CC(C)C)C(=O)N[C@@H](CCCNC(=N)N)C(=O)N[C@@H](CCC(=O)O)C(=O)N[C@@H](Cc1cnc[nH]1)C(=O)N[C@@H](CC(C)C)C(=O)O` ({NH(CH2)3O(βDGlc)-Glutaryl}-RGWFRAMRSIARFIARERLREHL-OH): in the data set on HEK-293T, the IC50 was 37.4 µM. In addition, the outcome (with A549 [1]; with A549 [3]; in the data set with A549 [13]; in [4]; in the data set with A549 [7]; in the data set on A549 [8]) was Active. Also, the result (in the data set on A549 [9]; in the data set with A549 [10]; in data set [12]) was Active. Further, the Activity is 38.49% in the data set on A549 [2], more than 30% in data set [5] and “Non-Toxic” in data set [15]. The Drug uptake result in [6], in data set [16] and in [11] was “Active” throughout. In the data set on A549 [14], the inhibition result is “Active”.
